This note sets out measurements from ChEMBL document CHEMBL3425440, “ent-Kaurane Diterpenoids from Chinese Liverworts and Their Antitumor Activities through Michael Addition As Detected in Situ by a Fluorescence Probe” (J Med Chem, 2015).

In one series the test system is MDA-MB-231. The series can be described thus: Cytotoxicity against human MDA-MB-231 cells assessed as cell viability after 24 hrs by MTT assay. Format: functional, cell-based. Particulars: MDA-MB-231, 24 h. The procedure, abridged: (§1)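 Cells grown to about 50−70% confluence at 37 °C, 5% CO2, then exposed to compounds 24 h (DMSO vehicle control, cisplatin positive control). MTT (5 mg/mL stock) added for 4 h, formazan dissolved in DMSO, absorbance read at 570 nm. IC50 derived from percent viability; at least three independent experiments, mean ± SD.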

Series [1] in a line: Cytotoxicity against human HL60 cells assessed as cell viability after 24 hrs by MTT assay. Format: functional, cell-based. Particulars: HL-60, 24 h. The procedure, abridged: as §1
Series [2] in a line: Cytotoxicity against human PC3 cells assessed as cell viability after 24 hrs by MTT assay. Format: functional, cell-based. Particulars: PC-3, 24 h. The method, boiled down: as §1
(In general: Tetrazolium assays rely on reduction of a dye to a coloured formazan, in cell work by metabolically active cells.)

In series [3] the test system is PC-3. The series can be described thus: Reduction in total glutathione level in human PC3 cells at 6 uM by DNTB-based assay. In kind it is functional, cell-based. Particulars: TDE = time-dependent effect. The method, boiled down:
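PC3 cells exposed to 6 μM compound for the indicated times, lysed by freeze–thaw in protein removal agent and supernatant collected. Total glutathione read with DTNB at 412 nm; GSSG read after masking GSH with 2-vinylpyridine; GSH taken as the difference. Expressed relative to control.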

For another series, the system named is K562. The series can be described thus: Cytotoxicity against human K562 cells assessed as cell viability after 24 hrs by MTT assay. In kind it is functional, cell-based. Particulars: K562, 24 h. The procedure, abridged:
as §1

A further series relates to NCI-H1299. The series can be described thus: Cytotoxicity against human NCI-H1299 cells assessed as cell viability after 24 hrs by MTT assay. Format: functional, cell-based. The note with it: NCI-H1299, 24 h. The procedure, abridged: as §1
Series [4] relates to PC-3. The series can be described thus: Cytotoxicity against human PC3 cells assessed as decrease in cell viability at 6 uM after 24 hrs by MTT assay in presence of antioxidant N-acetylcysteine. Format: functional, cell-based. The method, boiled down:
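PC3 cells pretreated with 5 mM NAC for 1 h, then given 6 μM compound with or without the antioxidant for 24 h. Viability read by MTT (formazan in DMSO, absorbance at 570 nm). Mean ± SD.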

The subject of series [5] is PC-3. Nature of the series: Reduction in glutathione level in human PC3 cells preincubated for 4 hrs followed by fluorescence probe addition measured after 1 hr by 3-azido-7-(diethylamino)-2H-chromen-2-one fluorescence probe-based confocal microscopic analysis. In kind it is functional, cell-based. The method, boiled down:
(§2)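 PC3 cells on glass coverslips treated with compound for 4 h (5 μM NEM as thiol-scavenger control), fixed in cold methanol/acetone (1:1) for 5 min. Stained with 30 μM azidocoumarin probe, which fluoresces on reaction with thiols, for 1 h at room temperature in the dark. Mean cellular fluorescence quantified by confocal microscopy; mean ± SD.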

The test system of series [6] is PC-3. Nature of the series: Induction of reactive oxygen species formation in human PC3 cells at 6 uM after 4 hrs by DCFH-DA staining-based flow cytometric analysis in presence of antioxidant N-acetylcysteine. Format: functional, cell-based. The method, boiled down: (§3)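 PC3 cells exposed to 6 μM compound for 4 h, with optional 5 mM NAC added 1 h beforehand. Loaded with 10 μM DCFH-DA at 37 °C for 30 min, washed, resuspended in PBS and read at once by flow cytometry. ROS expressed as ratio relative to control; Student's t test.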

Series [7] has as its system PC-3. Nature of the series: Induction of reactive oxygen species formation in human PC3 cells at 6 uM by DCFH-DA staining-based flow cytometric analysis. In kind it is functional, cell-based. Particulars: TDE = time-dependent effect. The method, boiled down: as §3
Background: In flow cytometry, cells or beads pass a laser one at a time.

The nature of series [8]: Cytotoxicity against human RWPE1 cells assessed as cell viability after 24 hrs by MTT assay. Particulars: RWPE-1, 24 h. Format: cell-based. The method, boiled down:
as §1

Another series concerns DU-145. Nature of the series: Cytotoxicity against human DU145 cells assessed as cell viability after 24 hrs by MTT assay. Format: functional, cell-based. Particulars: DU-145, 24 h. The method, boiled down: as §1
For series [9], the system named is PC-3. Nature of the series: Reduction in glutathione level in human PC3 cells at 6 uM preincubated for 4 hrs followed by fluorescence probe addition by 3-azido-7-(diethylamino)-2H-chromen-2-one fluorescence probe-based confocal microscopic analysis. In kind it is functional, cell-based. The note with it: TDE = time-dependent effect. The procedure, abridged:
as §2

Series [10] in a line: Cytotoxicity against human Saos2 cells assessed as cell viability after 24 hrs by MTT assay. The note with it: SAOS-2, 24 h. In kind it is functional, cell-based. The method, boiled down:
as §1

The nature of series [11]: Cytotoxicity against human SH-SY5Y cells assessed as cell viability after 24 hrs by MTT assay. Format: functional, cell-based. The method, boiled down: as §1
The subject of another series is LNCaP. The series can be described thus: Cytotoxicity against human LNCAP cells assessed as cell viability after 24 hrs by MTT assay. Format: functional, cell-based. The method, boiled down: as §1
Series [12] is described as follows: Cytotoxicity against human A172 cells assessed as cell viability after 24 hrs by MTT assay. In kind it is functional, cell-based. Particulars: A 172, 24 h. The method, boiled down: as §1
Series [13] is described as follows: Cytotoxicity against human SKOV3 cells assessed as cell viability after 24 hrs by MTT assay. Particulars: SK-OV-3, 24 h. In kind it is functional, cell-based. The method, boiled down:
as §1

Another series concerns LoVo. The series can be described thus: Cytotoxicity against human LoVo cells assessed as cell viability after 24 hrs by MTT assay. In kind it is functional, cell-based. The method, boiled down: as §1
Series [14] in a line: Cytotoxicity against human T24 cells assessed as cell viability after 24 hrs by MTT assay. Format: functional, cell-based. Particulars: T-24, 24 h. The procedure, abridged: as §1
Series [15] has as its system PC-3. Nature of the series: Reduction in glutathione level in human PC3 cells at 5 uM preincubated for 4 hrs followed by fluorescence probe addition measured after 1 hr by 3-azido-7-(diethylamino)-2H-chromen-2-one fluorescence probe-based confocal microscopic analysis. In kind it is functional, cell-based. The procedure, abridged:
as §2

In series [16] the test system is PC-3. The series can be described thus: Induction of apoptosis in human PC3 cells assessed as cathepsin B release from lysosome to cytosol at 8 uM measured over 48 hrs by Western blot analysis. In kind it is functional, cell-based. The method, boiled down:
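PC3 cells treated with 8 μM compound for the indicated times, lysed in RIPA buffer with protease inhibitors, protein quantified by BCA. Run on 12% SDS-PAGE, transferred to nitrocellulose, blocked in 5% milk/TBST. Probed overnight at 4 °C for cathepsin B with GAPDH loading control; ECL detection.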
For orientation: In western blotting, separated proteins are transferred to a membrane and probed.

Series [17] can be described thus: Selectivity index, ratio of IC50 for human RWPE1 cells to IC50 for human PC3 cells. In kind it is functional.
In series [18] the test system is PC-3. The series can be described thus: Induction of apoptosis in human PC3 cells assessed as appearance of swelled/fused lysosomes at 8 uM after 2 hrs by LysoTracker Red and Hoechst 33342 staining-based confocal microscopic analysis. In kind it is functional, cell-based. The method, boiled down:
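PC3 cells given 8 μM compound for 2 h, then stained 30 min at 37 °C with 100 ng/mL LysoTracker Red and 10 μg/mL Hoechst 33342. Washed in PBS and imaged by confocal microscopy to assess lysosome swelling or fusion.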

The nature of series [19]: Drug uptake in lysosome of human PC3 cells at 8 uM preincubated for 4 hrs followed by fluorescence probe addition measured after 1 hr by 3-azido-7-(diethylamino)-2H-chromen-2-one fluorescence probe-based confocal microscopic analysis. In kind it is ADME, cell-based. The note with it: pc-3, 1 h. The procedure, abridged: as §2

Active and inactive are the calls of the source. The calls are words filed in the database; no cut-off is given here.

`C=C1C(=O)[C@@]23CC[C@H]4[C@@](C)(CCC[C@@]4(C)C(=O)OC)[C@@H]2CC[C@]1(O)C3`: the IC50 with MDA-MB-231 was found to be 5.2 µM; in [1], 1.5 µM; in series [2], 6.1 µM; in the series on K562 it was 2.9 µM; with NCI-H1299, 9.2 µM; in series [8], 7 µM. Further, the 50% inhibitory concentration (IC50) with DU-145 amounted to 10.8 µM. In addition, the Activity entry with PC-3 [3] was “tde”; in the series on PC-3 [5], “Dose-dependent effect”; in the series with PC-3 [7], “tde”; in the series on PC-3 [9] it was “tde”. The outcome in the series with PC-3 [4] and in the series with PC-3 [6] was inactive.
In the case of `C=C1C(=O)[C@H]2C[C@]1(O)CC1=C2[C@]2(C)CCCC(C)(C)[C@H]2CC1`, the IC50 was found to be 2.4 µM in [10]; 1.6 µM in series [11]; 3.4 µM in the series with MDA-MB-231; 1.9 µM in series [1]; 2.8 µM with LNCaP; 2.7 µM in [12]. The IC50 in series [2] was 2.2 µM; in the series on K562, 2.2 µM; in the series on NCI-H1299, 2.6 µM; in series [13] it was 2.9 µM; in the series on LoVo, 2.3 µM; in series [8], 6.3 µM. The IC50 was determined as 3.2 µM with DU-145 and 2.3 µM in series [14]. Further, the outcome in the series on PC-3 [15] was Active.
As to `C=C1C(=O)[C@H]2C[C@]1(O)CC1=C2[C@]2(C)CCC[C@](C)(CO)[C@H]2CC1`, the IC50 was 10.4 µM in the series with MDA-MB-231, 8.2 µM in [2], 18.6 µM in series [8] and 9.4 µM in the series on DU-145. For the same compound, the result in the series with PC-3 [15] was Active.
For the compound `C=C1C(=O)[C@@]23CC[C@H]4[C@@](C)(CCC[C@@]4(C)C(=O)O)[C@@H]2CC[C@]1(O)C3`, the concentration for half-maximal inhibition (IC50) in the series on MDA-MB-231 was 37.2 µM; in series [1] it was 7.9 µM; in series [2] it was 30.1 µM; in the series on K562, 9.9 µM; in the series with NCI-H1299, 32.8 µM; in [8], 27 µM. In addition, the IC50 in the series with DU-145 amounted to 48.5 µM. Further, the outcome with PC-3 [15] was Active.
Regarding `C=C1C(=O)[C@@]23CC[C@H]4[C@@](C)(CCC[C@@]4(C)C(=O)OCCN4CCN(C)CC4)[C@@H]2CC[C@]1(O)C3`, the IC50 in the series on MDA-MB-231 amounted to 27.5 µM; in series [1], 3 µM; in [2], 8.2 µM; in the series on K562, 4.1 µM; in the series with NCI-H1299 it was 10.9 µM; in [8], 29.3 µM. For the same compound, the IC50 in the series with DU-145 stood at 14.9 µM. Moreover, the outcome with PC-3 [16] and in the series on PC-3 [18] was Active. In series [17], the “Ratio IC50” value is on record as 3.6. Moreover, the Drug uptake result in series [19] was “Active”.

By IC50 is commonly meant the concentration that inhibits the measured activity by half.
